Source: ChEMBL document CHEMBL3414433, “Discovery and profiling of a selective and efficacious Syk inhibitor” (J Med Chem, 2015)

What was measured:
[1] = target: T1, Tyrosine-protein kinase SYK (Homo sapiens, UniProt P43405); assay: Inhibition of Syk in anti-igM stimulated human Ramos B cells assessed as phospho-BLNK level preincubated for 30 mins followed by anti-IgM stimulation measured after 15 mins by flow cytometric analysis; format: cell-based
[2] = target: T1, Tyrosine-protein kinase SYK
[3] = target: Voltage-gated inwardly rectifying potassium channel KCNH2 (Homo sapiens, UniProt Q12809); assay: Inhibition of human ERG expressed in CHO cells by automated Qpatch clamp assay; format: cell-based
Sequence of Voltage-gated inwardly rectifying potassium channel KCNH2 (Q12809 whole entry): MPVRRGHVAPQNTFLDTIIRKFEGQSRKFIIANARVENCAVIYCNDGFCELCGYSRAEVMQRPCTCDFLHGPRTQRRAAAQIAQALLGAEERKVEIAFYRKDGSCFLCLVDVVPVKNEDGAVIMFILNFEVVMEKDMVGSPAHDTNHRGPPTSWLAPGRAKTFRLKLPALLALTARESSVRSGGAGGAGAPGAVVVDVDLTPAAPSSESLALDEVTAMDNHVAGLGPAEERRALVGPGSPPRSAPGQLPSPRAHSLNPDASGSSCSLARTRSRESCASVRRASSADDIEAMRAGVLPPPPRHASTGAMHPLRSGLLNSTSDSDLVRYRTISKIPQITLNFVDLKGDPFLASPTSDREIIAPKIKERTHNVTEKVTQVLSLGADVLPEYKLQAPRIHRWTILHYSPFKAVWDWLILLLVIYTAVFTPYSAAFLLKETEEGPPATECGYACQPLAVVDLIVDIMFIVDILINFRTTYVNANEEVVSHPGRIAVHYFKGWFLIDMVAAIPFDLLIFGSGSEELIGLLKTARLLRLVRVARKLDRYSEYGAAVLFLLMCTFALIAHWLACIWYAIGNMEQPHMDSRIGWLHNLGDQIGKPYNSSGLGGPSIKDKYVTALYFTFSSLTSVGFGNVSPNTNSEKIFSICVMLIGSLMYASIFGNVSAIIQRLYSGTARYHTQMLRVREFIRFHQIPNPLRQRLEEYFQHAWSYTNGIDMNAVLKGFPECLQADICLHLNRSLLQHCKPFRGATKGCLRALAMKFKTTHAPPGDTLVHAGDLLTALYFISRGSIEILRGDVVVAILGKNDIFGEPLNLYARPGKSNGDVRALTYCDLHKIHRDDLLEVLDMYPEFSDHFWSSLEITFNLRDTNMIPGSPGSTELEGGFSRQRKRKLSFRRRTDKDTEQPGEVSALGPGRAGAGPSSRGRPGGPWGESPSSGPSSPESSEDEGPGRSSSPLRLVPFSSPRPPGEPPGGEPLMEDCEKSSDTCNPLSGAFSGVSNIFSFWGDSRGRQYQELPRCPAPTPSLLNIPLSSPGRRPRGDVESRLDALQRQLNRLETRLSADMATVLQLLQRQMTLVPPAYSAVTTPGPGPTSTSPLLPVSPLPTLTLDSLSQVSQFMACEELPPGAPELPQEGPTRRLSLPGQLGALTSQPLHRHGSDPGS

[4] = Cytotoxicity against C57BL/6 mouse bone marrow cells assessed as growth inhibition preincubated for 4 days followed by [3H]-thymidine addition measured after 5 hrs by betaplate counting analysis; format: cell-based, Bone marrow cell
[5] = target: T1, Tyrosine-protein kinase SYK; assay: Inhibition of Syk in anti-CD32 stimulated CD14+ human monocytes assessed as phospho-SLP76 level preincubated for 30 mins followed by anti-CD32 stimulation measured after 5 mins by flow cytometric analysis
[6] = system: Hepatocyte; assay: Metabolic stability in human hepatocytes assessed as compound remaining; format: ADME, cell-based
[7] = Metabolic stability in dog hepatocytes assessed as compound remaining; format: ADME, cell-based, Canis lupus familiaris, Hepatocyte
[8] = Metabolic stability in monkey hepatocytes assessed as compound remaining; format: ADME, cell-based, Macaca mulatta, Hepatocyte; details: rhesus monkey
[9] = system: Hepatocyte; assay: Metabolic stability in rat hepatocytes assessed as compound remaining; format: ADME, cell-based
[10] = Mean residence time in Sprague-Dawley rat at 1 mg/kg, iv and 3 mg/kg, po administered as cassette dosing; format: ADME, organism-based; details: in vivo
Method in brief: (§1)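 Rats were dosed i.v. at 1 mg/kg in NMP/PEG200 (3:7) and p.o. at 3 mg/kg in CMC/water/Tween (0.5:99:0.5). PK parameters were derived from blood concentration–time curves for both routes.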

[11] = system: Rattus norvegicus; assay: Dose normalized AUC in Sprague-Dawley rat at 3 mg/kg, po administered as cassette dosing; format: ADME, organism-based; set-up: dose 3 mg/kg, route oral; details: in vivo
Method in brief: (§2)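 Rat PK: i.v. 1 mg/kg in NMP/PEG200 (3:7); p.o. 3 mg/kg in CMC/water/Tween (0.5:99:0.5). Exposure values dose normalized.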

[12] = system: Rattus norvegicus; assay: Dose normalized Cmax in Sprague-Dawley rat at 1 mg/kg, iv and 3 mg/kg, po administered as cassette dosing; format: ADME, organism-based; details: in vivo; method in brief: as §2
[13] = system: Rattus norvegicus; assay: Dose normalized AUC in Sprague-Dawley rat at 1 mg/kg, iv administered as cassette dosing; format: ADME, organism-based; set-up: dose 1 mg/kg, route intravenous; details: in vivo; method in brief: as §2
[14] = Volume of distribution at steady state in Sprague-Dawley rat at 1 mg/kg, iv and 3 mg/kg, po administered as cassette dosing; format: ADME, organism-based; details: in vivo, read-out: Vdss; method in brief: as §1
[15] = Clearance in Sprague-Dawley rat at 1 mg/kg, iv and 3 mg/kg, po administered as cassette dosing; format: ADME, organism-based; details: in vivo; method in brief: as §2
[16] = Oral bioavailability in Sprague-Dawley rat at 3 mg/kg administered as cassette dosing; format: ADME, organism-based; details: in vivo; method in brief: as §1
[17] = target: T2, hERG (KCNH2) (Homo sapiens, UniProt Q12809); assay: Inhibition of human ERG at 3 uM by manual patch clamp assay relative to control
T2 sequence (Q12809 whole entry): as above

[18] = target: T2, hERG (KCNH2); assay: Inhibition of human ERG at 10 uM by manual patch clamp assay relative to control
[19] = Metabolic stability in monkey liver assessed as formation of 2-(7-(3-((1R,2S)-2-aminocyclohexylamino)-6-carbamoyl-1,2,4-triazin-5-ylamino)-3-oxo-3H-indol-2-ylamino)-3-mercaptopropanoic acid at 10 to 20 uM after 8 to 18 hrs; format: ADME, tissue-based, Macaca mulatta; details: rhesus monkey
Method in brief: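 Freshly excised monkey liver was cut into 230 μm slices from 8 mm cores. Four slices per vessel were preincubated 1 h at 37 °C in Williams medium E with 10% FBS, glucose, insulin, hydrocortisone, methionine, gentamycin and amphotericin B, under 75% O2/5% CO2/20% N2 with rotation. Compound was added at 10 or 20 μM (from 2 mM DMSO stock) for 8 or 18 h, then quenched with cold acetonitrile.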

[20] = Mus musculus, C57BL/6, Bone marrow cell

SMILES | IC50 [1] [nM] | IC50 [2] [nM] | IC50 [3] [nM] | IC50 [4, 20] [nM] | IC50 [5] [nM] | further results
NC(=O)c1ncc(N[C@@H]2CCCC[C@@H]2N)nc1Nc1cccc(-n2nccn2)c1 | 69 | 1 | 10000 | 2110 | 1790 | –
NC(=O)c1cnc(N[C@@H]2CCCC[C@@H]2NC(=O)OCc2ccccc2)nc1Nc1cccc2cc[nH]c12 | – | – | – | – | – | Stability [6]: 2.1%; Stability [7]: 8.4%; Stability [8]: 13%; Stability [9]: 2.6%
NC(=O)c1ccc(N[C@@H]2CCCC[C@@H]2N)nc1Nc1cccc2cc[nH]c12 | 438 | 165 | > 30000 | > 10000 | – | –
NC(=O)c1nnc(N[C@@H]2CCCC[C@@H]2N)nc1Nc1cccc2[nH]ccc12 | 14 | – | 3700 | 5270 | 177 | MRT [10]: 2.1 h; AUC/dose [11]: 19 nM·h; Cmax/dose [12]: 4 nM; AUC/dose [13]: 522 nM·h; Vd [14]: 10.3 L/kg; clearance [15]: 83 mL/min/kg; bioavailability [16]: 4%
c1cn2cc(-c3ccc4cn[nH]c4c3)nc(Nc3ccc(N4CCOCC4)cc3)c2n1 [ENTOSPLETINIB] | – | – | – | – | – | IC50 ([4]; bone marrow cell): 582 nM
NC(=O)c1cnc(N[C@@H]2CCCC[C@@H]2N)nc1Nc1cccc2cc[nH]c12 | 170 | 94 | > 30000 | > 10000 | 782 | –
NC(=O)c1cnc(N[C@@H]2CCCC[C@@H]2N)nc1Nc1cccc(-n2nccn2)c1 | – | – | – | 5850 | – | –
NC(=O)c1nnc(N[C@@H]2CCCC[C@@H]2N)nc1Nc1cccc(-n2nccn2)c1 | – | – | 3700 | 811 | – | –
NC(=O)c1ccc(N[C@@H]2CCCC[C@@H]2N)nc1Nc1cccc(-n2nccn2)c1 | 445 | 19 | – | 2600 | – | –
N[C@H]1CCCC[C@H]1Nc1cc2nc[nH]c(=O)c2c(Nc2cccc(-n3nccn3)c2)n1 | – | – | – | 249 | – | –
N[C@H]1COCC[C@H]1Nc1cc2cc[nH]c(=O)c2c(Nc2cccc3cc[nH]c23)n1 | – | – | – | 3520 | – | –
NC(=O)c1ncc(N[C@@H]2CCCC[C@@H]2N)nc1Nc1cccc2cc[nH]c12 | 30 | 5 | 8100 | 5270 | 302 | MRT [10]: 7.2 h; inhibition at 3 µM [17]: 13%; AUC/dose [11]: 1523 nM·h; inhibition at 10 µM [18]: 50%; Cmax/dose [12]: 108 nM; AUC/dose [13]: 1610 nM·h; Vd [14]: 12.3 L/kg; clearance [15]: 28 mL/min/kg; bioavailability [16]: 95%
NC(=O)c1nnc(N[C@@H]2CCCC[C@@H]2N)nc1Nc1cccc2c1N=C(NC(CS)C(=O)O)C2=O (stereo partly drawn) | – | – | – | – | – | Drug metabolism [19]: 0.9 µg
